Reference: ChEMBL document CHEMBL4014335, “Activation of Phenyl 4-(2-Oxo-3-alkylimidazolidin-1-yl)benzenesulfonates Prodrugs by CYP1A1 as New Antimitotics Targeting Breast Cancer Cells” (J Med Chem, 2017)
pIC50, pKi: −log10 of the molar value. Activity calls are given as the source filed them. The calls are words filed in the database; no cut-off is given here.

Tests used:
MDA-MB-231 = assay: Antiproliferative activity against ER/PR/HER2 deficient human MDA-MB-231 cells after 72 hrs by SRB assay; format: functional, cell-based; conditions: MDA-MB-231, 72 h
Procedure, shortened: (§1)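 SRB antiproliferative assay (modified NCI protocol). Cells seeded per well (SK-BR-3, MDA-MB-231, T47D, HT-1080, HT-1080 CYP1A1 and empty-vector: 3.0 x 10^3; MDA-MB-468: 5.0 x 10^3; MCF7: 7.5 x 10^3), preincubated 24 h. DMSO-solubilized drug added at 0.75 to 1.0 x 10^5 nM, then 72 h. Fixed with cold 10% TCA, stained with 0.1% sulforhodamine B, absorbance read at 530-565 nm. At least two experiments, triplicate cultures.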

MDA-MB-468 [1] = assay: Antiproliferative activity against ER/PR/HER2 deficient human MDA-MB-468 cells after 72 hrs by SRB assay; format: functional, cell-based; conditions: MDA-MB-468, 72 h; procedure, shortened: as §1
T47D = assay: Antiproliferative activity against ER/PR/HER2 expressing human T47D cells after 72 hrs by SRB assay; format: functional, cell-based; procedure, shortened: as §1
SK-BR-3 = assay: Antiproliferative activity against ER/PR deficient and HER2 expressing human SKBR3 cells after 72 hrs by SRB assay; format: functional, cell-based; conditions: SK-BR-3, 72 h; procedure, shortened: as §1
MCF7 = assay: Antiproliferative activity against human MCF7 cells after 72 hrs by SRB assay; format: functional, cell-based; conditions: MCF7, 72 h; procedure, shortened: as §1
[2] = Selectivity ratio of IC50 for ER/PR/HER2 deficient human MDA-MB-231 cells to IC50 for ER/PR/HER2 deficient human MDA-MB-468 cells; format: functional
Procedure, shortened: (§2)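 Ratio is IC50 in reference line over IC50 in sensitive line. […] Cells in DMEM with 5% calf serum at 37 °C. At least two experiments, triplicate cultures; assay accepted when relative SD < 10%.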

[3] = Selectivity ratio of IC50 for ER/PR/HER2 deficient human MDA-MB-231 cells to IC50 for ER/PR/HER2 expressing human T47D cells; format: functional; procedure, shortened: as §2
[4] = Selectivity ratio of IC50 for ER/PR/HER2 deficient human MDA-MB-231 cells to IC50 for ER/PR deficient and HER2 expressing human SKBR3 cells; format: functional; procedure, shortened: as §2
[5] = Selectivity ratio of IC50 for ER/PR/HER2 deficient human MDA-MB-231 cells to IC50 for human MCF7 cells; format: functional; procedure, shortened: as §2
Cytochrome P450 1A1 = target: T1, Cytochrome P450 1A1 (Homo sapiens, UniProt P04798); assay: Inhibition of human supersomes CYP1A1-mediated 7-ethoxyresorufin conversion to fluorescent resorufin preincubated with 7-ethoxyresorufin for 5 mins followed by addition of NADPH regenerating system measured for 15 mins by EROD assay; format: ADME
T1 sequence (P04798 whole entry): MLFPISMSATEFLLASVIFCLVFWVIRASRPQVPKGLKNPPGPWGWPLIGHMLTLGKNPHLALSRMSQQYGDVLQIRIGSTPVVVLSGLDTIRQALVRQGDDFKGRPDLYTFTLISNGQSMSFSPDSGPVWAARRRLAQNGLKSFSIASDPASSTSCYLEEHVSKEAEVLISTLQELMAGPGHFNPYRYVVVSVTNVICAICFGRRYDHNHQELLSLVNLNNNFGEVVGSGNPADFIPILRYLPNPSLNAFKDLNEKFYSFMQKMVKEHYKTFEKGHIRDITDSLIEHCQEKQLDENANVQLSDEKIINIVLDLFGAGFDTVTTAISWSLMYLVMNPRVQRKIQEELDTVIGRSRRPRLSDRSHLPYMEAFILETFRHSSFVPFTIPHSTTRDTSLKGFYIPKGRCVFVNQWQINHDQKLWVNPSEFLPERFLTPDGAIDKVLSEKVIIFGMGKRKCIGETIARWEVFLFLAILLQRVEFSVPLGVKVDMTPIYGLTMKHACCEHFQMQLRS
Procedure, shortened: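 EROD assay with human CYP1A1 supersomes containing reductase, in potassium phosphate buffer. Drug final 32–31 600 nM and 7-ethoxyresorufin 94–3 000 nM, with 0.35% DMSO, preincubated 5 min at 37 °C. Reaction started with NADPH-regenerating system and 0.15 pmol CYP1A1 in 150 µL. Initial velocity taken from 1–5 min; Vmax and Km from Lineweaver-Burk plot.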

MDA-MB-468 [6] = assay: Cytotoxicity against human MDA-MB-468 cells after 72 hrs in presence of CYP inhibitor pentachlorophenol by SRB assay; format: functional, cell-based
Procedure, shortened: (§3)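 MDA-MB-468 cells co-incubated for 72 h with drug plus a subtoxic concentration of a CYP inhibitor. Viability read by SRB assay: TCA fixation, sulforhodamine B staining, absorbance at 530-565 nm.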

MDA-MB-468 [7] = assay: Cytotoxicity against human MDA-MB-468 cells after 72 hrs in presence of CYP inhibitor salicylamide by SRB assay; format: functional, cell-based; procedure, shortened: as §3
Cytochrome P450 3A4 = Cytochrome P450 3A4 (Homo sapiens, UniProt P08684); assay: Prodrug activation assessed as human supersomes CYP3A4-mediated 3,4,5-trimethoxyphenyl 4-(2-oxoimidazolidin-1-yl)benzenesulfonate formation after 4 hrs by HPLC-MS analysis; format: ADME; conditions: recombinant enzyme
HT-1080 [8] = assay: Antiproliferative activity against human wild type HT1080 cells after 72 hrs by SRB assay; format: functional, cell-based; conditions: HT-1080, 72 h; procedure, shortened: as §1
HT-1080 [9] = assay: Antiproliferative activity against human HT1080 cells transfected with pCMV6-AC empty plasmid after 72 hrs by SRB assay; format: functional, cell-based; conditions: HT-1080, 72 h; procedure, shortened: as §1
HT-1080 [10] = assay: Antiproliferative activity against human HT1080 cells transfected with CYP1A1 after 72 hrs by SRB assay; format: functional, cell-based; conditions: HT-1080, 72 h; procedure, shortened: as §1
HT-1080 [11] = assay: Selectivity ratio of IC50 for HT1080 cells transfected with pCMV6-AC empty plasmid to IC50 for human HT1080 cells transfected with CYP1A1; format: functional
Procedure, shortened: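 Ratio is IC50 (HT-1080 empty vector) over IC50 (HT-1080 CYP1A1). Both lines stably transfected (pCMV6-AC plasmids) and kept under G418 selection, seeded at 3.0 x 10^3 cells. IC50s from SRB antiproliferative assay.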

HT-1080 [12] = assay: Antitumor activity against human HT1080 cells implanted in chicken chorioallantoic membrane assessed as tumor growth inhibition at 1 ug/egg, iv administered on day 11 post implantation measured on day 17; format: functional
Procedure, shortened: (§4)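 Chick CAM tumor model using HT-1080 cells (wild-type or stably transfected with CYP1A1 or empty plasmid). Eggs incubated 10 d. On day 11, drug in DMSO (40 mM stock) was diluted in cremophor/EtOH/PBS (6.25/6.25/87.5), DMSO kept below 0.5%, and given iv in 100 µL to 10-12 eggs. Tumors excised on day 17 and wet-weighed. Two independent experiments (20-24 eggs); embryo deaths and toxicity recorded.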

HT-1080 [13] = assay: Antitumor activity against CYP1A1 transfected human HT1080 cells implanted in chicken chorioallantoic membrane assessed as tumor growth inhibition at 1 ug/egg, iv administered on day 11 post implantation measured on day 17; format: functional; procedure, shortened: as §4
HT-1080 [14] = assay: Antitumor activity against empty plasmid transfected human HT1080 cells implanted in chicken chorioallantoic membrane assessed as tumor growth inhibition at 1 ug/egg, iv administered on day 11 post implantation measured on day 17; format: functional; procedure, shortened: as §4
MDA-MB-468 [15] = assay: Cell cycle arrest in human MDA-MB-468 cells assessed as accumulation at G2/M phase at 8 nM after 24 hrs by DAPI-staining based FACS analysis (reference value: 19.5%); format: functional
Homo sapiens = species: Homo sapiens; assay: Destabilization of microtubule network in human MDA-MB-468 cells at 8 nM after 24 hrs by fluorescence microscopic analysis; format: cell-based

Sequence of Cytochrome P450 3A4 (P08684 whole entry): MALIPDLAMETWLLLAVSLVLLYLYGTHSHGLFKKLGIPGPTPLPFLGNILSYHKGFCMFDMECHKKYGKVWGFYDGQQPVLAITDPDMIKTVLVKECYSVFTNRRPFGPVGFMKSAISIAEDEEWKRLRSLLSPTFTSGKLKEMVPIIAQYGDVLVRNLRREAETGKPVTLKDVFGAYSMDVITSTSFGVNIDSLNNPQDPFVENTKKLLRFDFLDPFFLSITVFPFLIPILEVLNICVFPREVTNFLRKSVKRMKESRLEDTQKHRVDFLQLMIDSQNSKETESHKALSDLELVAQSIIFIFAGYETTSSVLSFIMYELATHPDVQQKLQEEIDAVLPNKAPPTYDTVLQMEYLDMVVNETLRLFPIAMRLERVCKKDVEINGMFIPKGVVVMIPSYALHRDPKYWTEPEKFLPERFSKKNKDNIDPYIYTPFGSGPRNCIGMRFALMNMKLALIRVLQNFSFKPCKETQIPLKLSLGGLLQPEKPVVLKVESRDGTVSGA

| pIC50 (MDA-MB-231) | pIC50 (MDA-MB-468 [1]) | pIC50 (T47D) | pIC50 (SK-BR-3) | pIC50 (MCF7) | pIC50 (HT-1080 [8]) | pIC50 (HT-1080 [9]) | pIC50 (HT-1080 [10]) | Structure (SMILES) | Ratio IC50 [2] | Ratio IC50 [3] | Ratio IC50 [4] | Ratio IC50 [5] | Ratio IC50 (HT-1080 [11]) | TGI (HT-1080 [12]) | TGI (HT-1080 [13]) | TGI (HT-1080 [14]) | further results |
| --- | --- | --- | --- | --- | --- | --- | --- | --- | --- | --- | --- | --- | --- | --- | --- | --- | --- |
| 5.22 | 8.00 | 7.70 | 8.70 | 8.26 | 5.26 | 4.33 | 7.89 | CCCCN1CCN(c2ccc(S(=O)(=O)Oc3cc(OC)c(OC)c(OC)c3)cc2)C1=O | 590 | 300 | 3000 | 1100 | 3600 | 15% | 49% | inactive | pKi (Cytochrome P450 1A1; read-out: Ki): 6.27; Activity (MDA-MB-468 [6]): Active; Activity (MDA-MB-468 [7]): Active; Drug metabolism (Cytochrome P450 3A4): Metabolite_Notdetected |
| 8.19 | 8.34 | 8.21 | 8.51 | 8.51 | 8.44 | 8.48 | 8.77 | COc1cc(OS(=O)(=O)c2ccc(N3CCNC3=O)cc2)cc(OC)c1OC | 1.4 | 1 | 2.1 | 2.1 | 1.9 | 51% | 32% | 21% | Activity (MDA-MB-468 [15]): 74.4%; Ki (Cytochrome P450 1A1): Not Active; Activity (Homo sapiens): Active |
